Data set [1] relates to Mus musculus. As to the kind of experiment: Toxicity in mouse P388 cells allografted CD2F1 mouse assessed as body weight loss at 1.88 mg/kg, ip of total 9 doses starting 24 hrs post tumor inoculation measured on day 5 of inoculation relative to control. The format is organism-based. Details: dose 1.88 mg/kg, route intraperitoneal. The settings on record: in vivo. The method, boiled down: (§1)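 Male CD2F1 mice inoculated ip with 6×10^6 P388 leukemia cells. Compounds given ip as distilled water–Tween 80 suspension, nine daily doses starting 24 h after inoculation; six mice per dose group. Treated-minus-control body-weight change (T − C) and toxicity-day survivors recorded on day 5 (4 days after first dose).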

The subject of data set [2] is Mus musculus. As to the kind of experiment: Toxicity in mouse P388 cells allografted CD2F1 mouse assessed as body weight loss at 3.75 mg/kg, ip of total 9 doses starting 24 hrs post tumor inoculation measured on day 5 of inoculation relative to control. The format is organism-based. On the set-up: dose 3.75 mg/kg, route intraperitoneal. To be noted: in vivo. The method, boiled down: as §1

Data set [3] deals with P388. As to the kind of experiment: Antitumor activity against mouse P388 cells allografted in CD2F1 mouse assessed as increase in mouse survival at 7.5 mg/kg, ip of total 9 doses starting 24 hrs post tumor inoculation measured on day 5 of inoculation relative to control. The format is functional. The settings on record: route intraperitoneal. The method in brief: (§2)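 Male CD2F1 mice inoculated ip with 6×10^6 P388 leukemia cells. Dosing was ip as a suspension in distilled water–Tween 80, nine daily doses starting 24 h after inoculation. Activity was read as median survival time of treated vs control mice (% T/C); % T/C ≥ 120 was considered significant. Groups were 6 mice.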

Data set [4] concerns Mus musculus. As to the kind of experiment: Toxicity in mouse P388 cells allografted CD2F1 mouse assessed as mouse survival at 1.88 mg/kg, ip of total 9 doses starting 24 hrs post tumor inoculation measured on day 5 of inoculation relative to control. The format is organism-based. On the set-up: dose 1.88 mg/kg, route intraperitoneal. To be noted: in vivo. The method in brief:
(§3)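 Male CD2F1 mice bearing ip P388 leukemia (6×10^6 cells) were dosed ip with nine daily doses in distilled water–Tween 80 suspension, starting 24 h after inoculation. Survivors per group of 6 were counted on day 5, i.e. 4 days after the first dose. Body-weight change of treated minus control mice was also recorded.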

Data set [5] has as its system Mus musculus. As to the kind of experiment: Toxicity in mouse P388 cells allografted CD2F1 mouse assessed as body weight loss at 7.5 mg/kg, ip of total 9 doses starting 24 hrs post tumor inoculation measured on day 5 of inoculation relative to control. The settings on record: in vivo. Format: organism-based. On the set-up: dose 7.5 mg/kg, route intraperitoneal. The method in brief: as §1

Data set [6] relates to Mus musculus. As to the kind of experiment: Toxicity in mouse P388 cells allografted CD2F1 mouse assessed as mouse survival at 3.75 mg/kg, ip of total 9 doses starting 24 hrs post tumor inoculation measured on day 5 of inoculation relative to control. Format: organism-based. On the set-up: dose 3.75 mg/kg, route intraperitoneal. To be noted: in vivo. The method, boiled down:
as §3

For data set [7], the system named is Mus musculus. As to the kind of experiment: Toxicity in mouse P388 cells allografted CD2F1 mouse assessed as mouse survival at 7.5 mg/kg, ip of total 9 doses starting 24 hrs post tumor inoculation measured on day 5 of inoculation relative to control. Format: organism-based. On the set-up: dose 7.5 mg/kg, route intraperitoneal. The settings on record: in vivo. The method in brief:
as §3

Data set [8] has as its system Mus musculus. As to the kind of experiment: Toxicity in mouse P388 cells allografted CD2F1 mouse assessed as mouse survival at 30 mg/kg, ip of total 9 doses starting 24 hrs post tumor inoculation measured on day 5 of inoculation relative to control. The format is organism-based. On the set-up: dose 30 mg/kg, route intraperitoneal. The settings on record: in vivo. The method in brief: as §3

For data set [9], the system named is Mus musculus. As to the kind of experiment: Toxicity in mouse P388 cells allografted CD2F1 mouse assessed as mouse survival at 15 mg/kg, ip of total 9 doses starting 24 hrs post tumor inoculation measured on day 5 of inoculation relative to control. Format: organism-based. Details: dose 15 mg/kg, route intraperitoneal. To be noted: in vivo. The method, boiled down: as §3

Data set [10] concerns Mus musculus. As to the kind of experiment: Toxicity in mouse P388 cells allografted CD2F1 mouse assessed as body weight loss at 15 mg/kg, ip of total 9 doses starting 24 hrs post tumor inoculation measured on day 5 of inoculation relative to control. On the set-up: dose 15 mg/kg, route intraperitoneal. Format: organism-based. To be noted: in vivo. The method, boiled down: as §1

Data set [11] has as its system P388. As to the kind of experiment: Antitumor activity against mouse P388 cells allografted in CD2F1 mouse assessed as increase in mouse survival at 3.75 mg/kg, ip of total 9 doses starting 24 hrs post tumor inoculation measured on day 5 of inoculation relative to control. Format: functional. To be noted: route intraperitoneal. The method, boiled down: as §2
The test system of data set [12] is P388. As to the kind of experiment: Antitumor activity against mouse P388 cells allografted in CD2F1 mouse assessed as increase in mouse survival at 30 mg/kg, ip of total 9 doses starting 24 hrs post tumor inoculation measured on day 5 of inoculation relative to control. Format: functional. The settings on record: route intraperitoneal. The method in brief: as §2

The test system of data set [13] is P388. As to the kind of experiment: Antitumor activity against mouse P388 cells allografted in CD2F1 mouse assessed as increase in mouse survival at 15 mg/kg, ip of total 9 doses starting 24 hrs post tumor inoculation measured on day 5 of inoculation relative to control. The format is functional. To be noted: route intraperitoneal. The method in brief: as §2

Data set [14] relates to P388. As to the kind of experiment: Antitumor activity against mouse P388 cells allografted in CD2F1 mouse assessed as increase in mouse survival at 1.88 mg/kg, ip of total 9 doses starting 24 hrs post tumor inoculation measured on day 5 of inoculation relative to control. The format is functional. To be noted: route intraperitoneal. The method in brief: as §2
Data set [15] has as its system Mus musculus. As to the kind of experiment: Toxicity in mouse P388 cells allografted CD2F1 mouse assessed as body weight loss at 30 mg/kg, ip of total 9 doses starting 24 hrs post tumor inoculation measured on day 5 of inoculation relative to control. Format: organism-based. Details: dose 30 mg/kg, route intraperitoneal. To be noted: in vivo. The method, boiled down:
as §1

The test system of data set [16] is Mus musculus. As to the kind of experiment: Toxicity in mouse P388 cells allografted CD2F1 mouse assessed as mouse survival at 100 mg/kg, ip of total 9 doses starting 24 hrs post tumor inoculation measured on day 5 of inoculation relative to control. The format is organism-based. Details: dose 100 mg/kg, route intraperitoneal. The settings on record: in vivo. The method in brief: as §3

Data set [17] relates to Mus musculus. As to the kind of experiment: Toxicity in mouse P388 cells allografted CD2F1 mouse assessed as body weight loss at 50 mg/kg, ip of total 9 doses starting 24 hrs post tumor inoculation measured on day 5 of inoculation relative to control. The format is organism-based. Details: dose 50 mg/kg, route intraperitoneal. To be noted: in vivo. The method, boiled down: as §1

Data set [18] relates to Mus musculus. As to the kind of experiment: Toxicity in mouse P388 cells allografted CD2F1 mouse assessed as body weight loss at 200 mg/kg, ip of total 9 doses starting 24 hrs post tumor inoculation measured on day 5 of inoculation relative to control. On the set-up: dose 200 mg/kg, route intraperitoneal. The settings on record: in vivo. The format is organism-based. The method, boiled down: as §1

Data set [19] relates to P388. As to the kind of experiment: Antitumor activity against mouse P388 cells allografted in CD2F1 mouse assessed as increase in mouse survival at 100 mg/kg, ip of total 9 doses starting 24 hrs post tumor inoculation measured on day 5 of inoculation relative to control. The settings on record: route intraperitoneal. Format: functional. The method in brief:
as §2

Data set [20] has as its system Mus musculus. As to the kind of experiment: Toxicity in mouse P388 cells allografted CD2F1 mouse assessed as body weight loss at 25 mg/kg, ip of total 9 doses starting 24 hrs post tumor inoculation measured on day 5 of inoculation relative to control. The settings on record: in vivo. On the set-up: dose 25 mg/kg, route intraperitoneal. Format: organism-based. The method in brief:
as §1

In data set [21] the test system is P388. As to the kind of experiment: Antitumor activity against mouse P388 cells allografted in CD2F1 mouse assessed as increase in mouse survival at 25 mg/kg, ip of total 9 doses starting 24 hrs post tumor inoculation measured on day 5 of inoculation relative to control. Format: functional. To be noted: route intraperitoneal. The method, boiled down:
as §2

Data set [22] relates to Mus musculus. As to the kind of experiment: Toxicity in mouse P388 cells allografted CD2F1 mouse assessed as body weight loss at 12.5 mg/kg, ip of total 9 doses starting 24 hrs post tumor inoculation measured on day 5 of inoculation relative to control. The format is organism-based. On the set-up: dose 12.5 mg/kg, route intraperitoneal. The settings on record: in vivo. The method in brief:
as §1

For data set [23], the system named is Mus musculus. As to the kind of experiment: Toxicity in mouse P388 cells allografted CD2F1 mouse assessed as mouse survival at 50 mg/kg, ip of total 9 doses starting 24 hrs post tumor inoculation measured on day 5 of inoculation relative to control. The settings on record: in vivo. Details: dose 50 mg/kg, route intraperitoneal. The format is organism-based. The method in brief: as §3

In data set [24] the test system is P388. As to the kind of experiment: Antitumor activity against mouse P388 cells allografted in CD2F1 mouse assessed as increase in mouse survival at 200 mg/kg, ip of total 9 doses starting 24 hrs post tumor inoculation measured on day 5 of inoculation relative to control. Format: functional. The settings on record: route intraperitoneal. The method, boiled down:
as §2

The test system of data set [25] is Mus musculus. As to the kind of experiment: Toxicity in mouse P388 cells allografted CD2F1 mouse assessed as mouse survival at 12.5 mg/kg, ip of total 9 doses starting 24 hrs post tumor inoculation measured on day 5 of inoculation relative to control. The format is organism-based. On the set-up: dose 12.5 mg/kg, route intraperitoneal. The settings on record: in vivo. The method in brief:
as §3

For data set [26], the system named is Mus musculus. As to the kind of experiment: Toxicity in mouse P388 cells allografted CD2F1 mouse assessed as body weight loss at 100 mg/kg, ip of total 9 doses starting 24 hrs post tumor inoculation measured on day 5 of inoculation relative to control. Format: organism-based. Details: dose 100 mg/kg, route intraperitoneal. To be noted: in vivo. The method, boiled down: as §1

For data set [27], the system named is P388. As to the kind of experiment: Antitumor activity against mouse P388 cells allografted in CD2F1 mouse assessed as increase in mouse survival at 50 mg/kg, ip of total 9 doses starting 24 hrs post tumor inoculation measured on day 5 of inoculation relative to control. Format: functional. To be noted: route intraperitoneal. The method, boiled down:
as §2

For data set [28], the system named is Mus musculus. As to the kind of experiment: Toxicity in mouse P388 cells allografted CD2F1 mouse assessed as mouse survival at 25 mg/kg, ip of total 9 doses starting 24 hrs post tumor inoculation measured on day 5 of inoculation relative to control. The format is organism-based. On the set-up: dose 25 mg/kg, route intraperitoneal. The settings on record: in vivo. The method, boiled down: as §3

Data set [29] deals with Mus musculus. As to the kind of experiment: Toxicity in mouse P388 cells allografted CD2F1 mouse assessed as mouse survival at 200 mg/kg, ip of total 9 doses starting 24 hrs post tumor inoculation measured on day 5 of inoculation relative to control. The format is organism-based. On the set-up: dose 200 mg/kg, route intraperitoneal. To be noted: in vivo. The method, boiled down: as §3

In data set [30] the test system is P388. As to the kind of experiment: Antitumor activity against mouse P388 cells allografted in CD2F1 mouse assessed as increase in mouse survival at 12.5 mg/kg, ip of total 9 doses starting 24 hrs post tumor inoculation measured on day 5 of inoculation relative to control. The format is functional. To be noted: route intraperitoneal. The method, boiled down:
as §2

What is called T/C is the ratio of treated to control. For the compound `CNC(=O)OCc1c(COC(=O)NC)c(-c2ccc(-c3ccccc3)cc2)n(C)c1C`, the Activity in the data set with Mus musculus [1] is 0.6 g; with Mus musculus [2] it was 1.3 g; in the data set with Mus musculus [4], “Non-toxic”; in the data set with Mus musculus [5], 2.2 g; with Mus musculus [6], “Non-toxic”; in the data set with Mus musculus [7], “Non-toxic”. Moreover, the Activity result in the data set on Mus musculus [8] was “Non-toxic”; with Mus musculus [9], “Non-toxic”; in the data set with Mus musculus [10], 3.1 g; in the data set on Mus musculus [15], 3.6 g. Also, the T/C in the data set on P388 [3] is listed as 144%; with P388 [11], 144%; with P388 [12], 144%; in the data set with P388 [13], 153%; in the data set with P388 [14] it was 135%.
Turning to `CNC(=O)OCc1c(COC(=O)NC)c(-c2ccc(S(C)(=O)=O)cc2)n(C)c1C`, the Activity result was “Non-toxic” in the data set on Mus musculus [16]; 1.1 g in the data set with Mus musculus [17]; 3.7 g with Mus musculus [18]; 0.8 g in the data set on Mus musculus [20]; 0.4 g in the data set on Mus musculus [22]; “Non-toxic” with Mus musculus [23]. Further, the Activity entry was “Non-toxic” in the data set with Mus musculus [25], 2.1 g in the data set with Mus musculus [26], “Non-toxic” in the data set on Mus musculus [28] and “Non-toxic” in the data set on Mus musculus [29]. Further, the T/C came out at 180% in the data set with P388 [19]; 144% in the data set with P388 [21]; 198% with P388 [24]; 162% in the data set on P388 [27]; 136% in the data set with P388 [30].

These data come from ChEMBL document CHEMBL3243962, “Antileukemic activity of derivatives of 1,2-dimethyl-3,4-bis(hydroxymethyl)-5-phenylpyrrole bis(N-methylcarbamate)” (J Med Chem, 1979).
